Data published in ChEMBL document CHEMBL1687720 (Antimicrob Agents Chemother, 2009).
≈ marks a conversion by molar mass, not a printed value. Calls of active or inactive are those of the source. The calls are words filed in the database; no cut-off is given here.

Experiments:
Plasmodium falciparum [1] = assay: Antiplasmodial activity against chloroquine-sensitive Plasmodium falciparum 3D7 assessed as inhibition of ring stage parasite growth at IC50 after 6 hr by [3H]hypoxanthine incorporation assay; format: functional, organism-based
Summary of the method: (§1)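 P. falciparum 3D7 is synchronized with sorbitol. […] Cells are washed four times, then labelled with [3H]hypoxanthine for 24 h. Growth is given as % of untreated control for each stage, in triplicate.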

Plasmodium falciparum [2] = assay: Antiplasmodial activity against chloroquine-sensitive Plasmodium falciparum 3D7 assessed as inhibition of trophozoite stage parasite growth at IC50 after 6 hr by [3H]hypoxanthine incorporation assay; format: functional, organism-based; summary of the method: as §1
Heme = assay: Inhibition of heme aggregation at 500 uM
Summary of the method: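 Hemin chloride stock (10 mM in 0.1 M NaOH), prepared fresh and held at 37°C for at least 1 h. Aggregation run in 20 mM sodium phosphate pH 5.2 with 25 μM initial heme at 37°C. Inhibitor dissolved in dimethylformamide or buffer. After incubation, samples centrifuged and absorbance read at 360 nm, with matching control values subtracted.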

Plasmodium falciparum [3] = assay: Antiplasmodial activity against chloroquine-sensitive Plasmodium falciparum 3D7 assessed as inhibition of schizont stage parasite growth at IC50 after 6 hr by [3H]hypoxanthine incorporation assay; format: functional, organism-based; summary of the method: as §1
L6 = assay: Cytotoxicity against rat L6 cells; format: cell-based

CCN(CC)CCCC(C)Nc1ccnc2cc(Cl)ccc12 (stereo not given)
growth inhibition (GI) (Plasmodium falciparum [1]): Active
growth inhibition (GI) (Plasmodium falciparum [2]): Active
inhibition (Heme): inactive
growth inhibition (GI) (Plasmodium falciparum [3]): Active

COc1cc([C@@H]2c3cc4c(cc3[C@H](O)[C@H]3COC(=O)[C@H]23)OCO4)cc(OC)c1OC [PODOFILOX]
IC50 (L6): 8 ng/mL (≈ 0.0193 µM)
